{"source": "paper PMC6055619", "about": "(British Journal of Haematology, 2018)", "key": {"patients with NDMM [1]": {"test_system": "patients with NDMM", "assay": "Phase 1 dose escalation", "assay_type": "in vivo, human", "details": "twice-weekly ixazomib 3·0 or 3·7 mg plus Rd", "method_in_brief": "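Phase 1 tested two fixed ixazomib doses (3·0 and 3·7 mg) with a standard 3 + 3 scheme, scoring DLTs during cycle 1. MTD was the highest dose with ≤1 of 6 evaluable patients having a DLT. RP2D selection also used response rates and toxicity over later cycles.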"}, "patients with NDMM [2]": {"test_system": "patients with NDMM", "assay": "Adverse events graded by NCI CTCAE v4·03", "assay_type": "in vivo, human", "method_in_brief": "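AEs were recorded throughout treatment and for 30 days after the last dose, and graded by NCI CTCAE v4·03 in all patients given ≥1 dose of any study drug. Maintenance patients had responding or stable disease after 16 cycles of ixazomib-Rd induction. They then took single-agent oral ixazomib on days 1, 4, 8 and 11 of 21-day cycles, at the last-tolerated induction dose, until progression or unacceptable toxicity.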"}, "[3]": {"assay": "Ixazomib plasma pharmacokinetics, non-compartmental analysis", "assay_type": "in vivo, human", "details": "for AUC(0-t): 3 mg, AUC0–72, geometric mean (%CV), RP2D 3·0 mg", "method_in_brief": "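Phase 1 patients took fixed oral ixazomib 3·0 or 3·7 mg on an empty stomach (≥1 h before or ≥2 h after a meal), on days 1, 4, 8 and 11 of a 21-day cycle. Co-dosing was lenalidomide 25 mg on days 1–14 plus dexamethasone 20 mg. Serial plasma samples were taken, and non-compartmental parameters were calculated on cycle 1 days 1 and 11. Values are reported as geometric mean (%CV).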"}, "[4]": {"details": "ref Gupta et al, 2015b; cited from earlier work"}, "[5]": {"details": "during single-agent ixazomib maintenance"}, "[6]": {"details": "patients who received single-agent ixazomib maintenance"}, "[7]": {"details": "received maintenance, n = 18, new-onset AEs during cycle ≥17"}}, "note": "“Also recorded” adds a separate entry of the source.", "data": [{"smiles": "CC(C)C[C@H](NC(=O)CNC(=O)c1cc(Cl)ccc1Cl)B(O)O", "note": "[ixazomib]", "values": [{"measurement": "Dose-limiting toxicities in cycle 1", "setting": "patients with NDMM [1]", "result": "No dose‐limiting toxicities; also recorded: no DLTs"}, {"measurement": "New-onset drug-related grade 3 PN NEC", "setting": "patients with NDMM [2]; during maintenance", "result": 6, "unit": "%"}, {"measurement": "New-onset drug-related grade 3 hyperglycaemia", "setting": "patients with NDMM [2]; during maintenance", "result": 0, "unit": "%"}, {"measurement": "New-onset drug-related grade 3 rashes, eruptions and exanthems NEC", "setting": "patients with NDMM [2]; during maintenance", "result": 6, "unit": "%"}, {"measurement": "New-onset drug-related PN NEC", "setting": "patients with NDMM [2]; [5]", "result": 28, "unit": "%"}, {"measurement": "New-onset drug-related fatigue", "setting": "patients with NDMM [2]; [5]", "result": 11, "unit": "%"}, {"measurement": "New-onset drug-related rashes, eruptions and exanthems NEC", "setting": "patients with NDMM [2]; [5]", "result": 17, "unit": "%"}, {"measurement": "New-onset AEs resulting in dose reductions", "setting": "patients with NDMM [2]; patients who received ixazomib maintenance", "result": 33, "unit": "%"}, {"measurement": "New-onset drug-related AEs during maintenance", "setting": "patients with NDMM [2]; [6]", "result": 89, "unit": "%"}, {"measurement": "New-onset drug-related grade 3 AEs during maintenance", "setting": "patients with NDMM [2]; [6]", "result": 28, "unit": "%"}, {"measurement": "On-study deaths", "setting": "patients with NDMM [2]; received maintenance, n = 18, cycle ≥17", "result": "0 n (%)"}, {"measurement": "AE resulting in any study drug dose reduction", "setting": "patients with NDMM [2]; [7]", "result": "6 (33) n (%)"}, {"measurement": "AE resulting in discontinuation", "setting": "patients with NDMM [2]; [7]", "result": "3 (17) n (%)"}, {"measurement": "Any AE", "setting": "patients with NDMM [2]; [7]", "result": "16 (89) n (%)"}, {"measurement": "Any SAE", "setting": "patients with NDMM [2]; [7]", "result": "2 (11) n (%)"}, {"measurement": "Any drug-related AE", "setting": "patients with NDMM [2]; [7]", "result": "16 (89) n (%)"}, {"measurement": "Any drug-related SAE", "setting": "patients with NDMM [2]; [7]", "result": "2 (11) n (%)"}, {"measurement": "Any drug-related grade ≥3 AE", "setting": "patients with NDMM [2]; [7]", "result": "5 (28) n (%)"}, {"measurement": "Any grade ≥3 AE", "setting": "patients with NDMM [2]; [7]", "result": "8 (44) n (%)"}, {"measurement": "Drug-related ALT increased, All-grade", "setting": "patients with NDMM [2]; [7]", "result": "1 (6) n (%)"}, {"measurement": "Drug-related ALT increased, Grade 3", "setting": "patients with NDMM [2]; [7]", "result": "0 n (%)"}, {"measurement": "Drug-related Anxiety, All-grade", "setting": "patients with NDMM [2]; [7]", "result": "0 n (%)"}, {"measurement": "Drug-related Anxiety, Grade 3", "setting": "patients with NDMM [2]; [7]", "result": "0 n (%)"}, {"measurement": "Drug-related Constipation, All-grade", "setting": "patients with NDMM [2]; [7]", "result": "0 n (%)"}, {"measurement": "Drug-related Constipation, Grade 3", "setting": "patients with NDMM [2]; [7]", "result": "0 n (%)"}, {"measurement": "Drug-related Diarrhoea, All-grade", "setting": "patients with NDMM [2]; [7]", "result": "5 (28) n (%)"}, {"measurement": "Drug-related Diarrhoea, Grade 3", "setting": "patients with NDMM [2]; [7]", "result": "1 (6) n (%)"}, {"measurement": "Drug-related Dizziness, All-grade", "setting": "patients with NDMM [2]; [7]", "result": "1 (6) n (%)"}, {"measurement": "Drug-related Dizziness, Grade 3", "setting": "patients with NDMM [2]; [7]", "result": "0 n (%)"}, {"measurement": "Drug-related Dysgeusia, All-grade", "setting": "patients with NDMM [2]; [7]", "result": "0 n (%)"}, {"measurement": "Drug-related Dysgeusia, Grade 3", "setting": "patients with NDMM [2]; [7]", "result": "0 n (%)"}, {"measurement": "Drug-related Fatigue, All-grade", "setting": "patients with NDMM [2]; [7]", "result": "2 (11) n (%)"}, {"measurement": "Drug-related Fatigue, Grade 3", "setting": "patients with NDMM [2]; [7]", "result": "0 n (%)"}, {"measurement": "Drug-related Hyperglycaemia, All-grade", "setting": "patients with NDMM [2]; [7]", "result": "2 (11) n (%)"}, {"measurement": "Drug-related Hyperglycaemia, Grade 3", "setting": "patients with NDMM [2]; [7]", "result": "0 n (%)"}, {"measurement": "Drug-related Hyponatraemia, All-grade", "setting": "patients with NDMM [2]; [7]", "result": "0 n (%)"}, {"measurement": "Drug-related Hyponatraemia, Grade 3", "setting": "patients with NDMM [2]; [7]", "result": "0 n (%)"}, {"measurement": "Drug-related Insomnia, All-grade", "setting": "patients with NDMM [2]; [7]", "result": "0 n (%)"}, {"measurement": "Drug-related Insomnia, Grade 3", "setting": "patients with NDMM [2]; [7]", "result": "0 n (%)"}, {"measurement": "Drug-related Muscle spasms, All-grade", "setting": "patients with NDMM [2]; [7]", "result": "0 n (%)"}, {"measurement": "Drug-related Muscle spasms, Grade 3", "setting": "patients with NDMM [2]; [7]", "result": "0 n (%)"}, {"measurement": "Drug-related Muscular weakness, All-grade", "setting": "patients with NDMM [2]; [7]", "result": "2 (11) n (%)"}, {"measurement": "Drug-related Muscular weakness, Grade 3", "setting": "patients with NDMM [2]; [7]", "result": "1 (6) n (%)"}, {"measurement": "Drug-related Nausea, All-grade", "setting": "patients with NDMM [2]; [7]", "result": "6 (33) n (%)"}, {"measurement": "Drug-related Nausea, Grade 3", "setting": "patients with NDMM [2]; [7]", "result": "1 (6) n (%)"}, {"measurement": "Drug-related Neutropenia, All-grade", "setting": "patients with NDMM [2]; [7]", "result": "0 n (%)"}, {"measurement": "Drug-related Neutropenia, Grade 3", "setting": "patients with NDMM [2]; [7]", "result": "0 n (%)"}, {"measurement": "Drug-related Neutrophil count decreased, All-grade", "setting": "patients with NDMM [2]; [7]", "result": "1 (6) n (%)"}, {"measurement": "Drug-related Neutrophil count decreased, Grade 3", "setting": "patients with NDMM [2]; [7]", "result": "1 (6) n (%)"}, {"measurement": "Drug-related PN NEC, All-grade", "setting": "patients with NDMM [2]; [7]", "result": "5 (28) n (%)"}, {"measurement": "Drug-related PN NEC, Grade 3", "setting": "patients with NDMM [2]; [7]", "result": "1 (6) n (%)"}, {"measurement": "Drug-related Peripheral oedema, All-grade", "setting": "patients with NDMM [2]; [7]", "result": "2 (11) n (%)"}, {"measurement": "Drug-related Peripheral oedema, Grade 3", "setting": "patients with NDMM [2]; [7]", "result": "0 n (%)"}, {"measurement": "Drug-related Pneumonia, All-grade", "setting": "patients with NDMM [2]; [7]", "result": "0 n (%)"}, {"measurement": "Drug-related Pneumonia, Grade 3", "setting": "patients with NDMM [2]; [7]", "result": "0 n (%)"}, {"measurement": "Drug-related Rashes, eruptions and exanthems NEC, All-grade", "setting": "patients with NDMM [2]; [7]", "result": "3 (17) n (%)"}, {"measurement": "Drug-related Rashes, eruptions and exanthems NEC, Grade 3", "setting": "patients with NDMM [2]; [7]", "result": "1 (6) n (%)"}, {"measurement": "Drug-related Thrombocytopenia, All-grade", "setting": "patients with NDMM [2]; [7]", "result": "0 n (%)"}, {"measurement": "Drug-related Thrombocytopenia, Grade 3", "setting": "patients with NDMM [2]; [7]", "result": "0 n (%)"}, {"measurement": "Drug-related Vomiting, All-grade", "setting": "patients with NDMM [2]; [7]", "result": "3 (17) n (%)"}, {"measurement": "Drug-related Vomiting, Grade 3", "setting": "patients with NDMM [2]; [7]", "result": "1 (6) n (%)"}, {"measurement": "Tmax", "setting": "[3]; human, plasma, oral", "result": 1, "unit": "h"}, {"measurement": "AUC(0-t)", "setting": "[3]; human, plasma, oral, day 1", "result": 315, "unit": "ng·h/mL"}, {"measurement": "AUC(0-t)", "setting": "[3]; human, plasma, oral, day 11", "result": 1110, "unit": "ng·h/mL"}, {"measurement": "Pharmacokinetic interaction of ixazomib with Rd", "setting": "[3]; pharmacokinetic data similar to other studies", "result": "no pharmacokinetic interaction"}, {"measurement": "Effects on QTc or heart rate", "setting": "[4]", "result": "no clinically meaningful effects"}]}]}
